ChEMBL document CHEMBL4513216, “Probing the Open Global Health Chemical Diversity Library for Multistage-Active Starting Points for Next-Generation Antimalarials” (ACS Infect Dis, 2020)

Assay: Toxicity liver stage against HepG2, at 10uM
Assay type: cell-based
Design: test concentration 10 uM, cell line HepG2-A16-CD81EGFP
Conditions: human, HepG2-A16-CD81EGFP cells; read-out: INHIBITION
Method in brief: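 Uninfected HepG2-A16-CD81EGFP cells, 3 × 10^3 per well, 1536-well, plated on prespotted compound at 10 μM final, parasite-free screening media added to match infected plates; puromycin 10 μM positive, DMSO 0.5% negative; run in parallel with 48 h PbLuc assay at 37 °C, 5% CO2; viability by CellTiter-Glo luminescence, normalized to controls.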

c1ccc(CNC[C@H]2Cn3ccnc3CO2)cc1
cytotoxicity at 10 µM: -5.25%

c1cc(-c2c[nH]c([C@@H]3COCCN3C3CCCCC3)n2)ccn1
cytotoxicity at 10 µM: 7.66%

CN1C(=O)COc2ccc(NC(=O)CCc3nc4cccnc4[nH]3)cc21
cytotoxicity at 10 µM: -1.23%

COc1ccc(-c2n[nH]c(C)c2CC(=O)NCC2CCCO2)cc1 (configuration not stated)
cytotoxicity at 10 µM: -11.6%

c1ccc2c(c1)CCN2c1nc(N2CCOCC2)c2nn[nH]c2n1
cytotoxicity at 10 µM: -3.29%

O=C(c1ccoc1)N1CCC2(C1)CN(c1ncccn1)C2
cytotoxicity at 10 µM: -5.55%

c1cc(C2CCN(c3cncnc3)CC2)ccn1
cytotoxicity at 10 µM: 2.58%

COCC(=O)N1CCC(O)(CN2CCN(c3ccccc3)CC2)C1 (configuration not stated)
cytotoxicity at 10 µM: -2.38%

Cc1ccc2cc(CNCCN3CCCC3)c(=O)[nH]c2c1
cytotoxicity at 10 µM: -1.89%

Cc1nccc(CN2CC[C@@]3(CCCN3Cc3ccccc3)[C@@H](O)C2)n1
cytotoxicity at 10 µM: -6.05%

COCc1cc(O)nc(C2CCCN(Cc3ccc(F)cc3)C2)n1 (configuration not stated)
cytotoxicity at 10 µM: -9.88%

CC(=O)N1CCN([C@@H]2CC[C@@H](N(C)C(=O)C3CCCCC3)[C@H]2O)CC1
cytotoxicity at 10 µM: -10.6%

CC1c2ccc(F)cc2CCN1C(=O)c1nc(=O)[nH][nH]1 (configuration not stated)
cytotoxicity at 10 µM: 15.6%

Cc1nn(C)c2ncc(CNCCc3ccccn3)cc12
cytotoxicity at 10 µM: 4.13%

Cc1ccc(C(=O)N(CC(=O)O)CC(C)C)cc1F
cytotoxicity at 10 µM: -4.07%

COCCCOc1ccc(C(=O)N(C)CCC(C)C)cn1
cytotoxicity at 10 µM: 6.19%

CN1CCOC(CNCC(=O)NCCC2=CCCCC2)C1 (configuration not stated)
cytotoxicity at 10 µM: -3.57%

Cc1ccc(F)c2c1N(C(=O)c1ccc(S(C)(=O)=O)cc1)CCC2
cytotoxicity at 10 µM: 2.97%

CCc1cnc(CNc2cccc3c2CCN(S(=O)(=O)CC)C3)o1
cytotoxicity at 10 µM: -52.5%

CC(Cn1cncn1)NC(=O)NCC(C)(C)Cc1ccccc1 (configuration not stated)
cytotoxicity at 10 µM: 17%

Cc1noc(CCCC(=O)NCC(c2ccco2)N2CCCCC2)n1 (configuration not stated)
cytotoxicity at 10 µM: 13.1%

Cc1nc(CCCNC(=O)c2c(F)cccc2Br)n[nH]1
cytotoxicity at 10 µM: -1.39%

CCn1cc(C#N)c(=O)c2cc(Br)ccc21
cytotoxicity at 10 µM: 1.35%

Cc1cc(C2CCCN2C(=O)NCc2cccnc2N(C)C)on1 (configuration not stated)
cytotoxicity at 10 µM: -8.1%

NC(=O)C1CCN(CCc2ccc(NCc3cscn3)cc2)CC1
cytotoxicity at 10 µM: 3.69%

Cc1csc(C2CCCCN2C(=O)CCn2cncn2)n1 (configuration not stated)
cytotoxicity at 10 µM: -6.32%

O=C(c1cc(F)cc2[nH]cnc12)N1CCCC1Cn1cccn1 (configuration not stated)
cytotoxicity at 10 µM: 7.39%

CCC(Nc1ccc(Oc2cccc(C#N)c2)cc1)C(N)=O (configuration not stated)
cytotoxicity at 10 µM: 35.2%

O=S(=O)(Nc1cn[nH]c1)c1ccc(F)c(Br)c1
cytotoxicity at 10 µM: -11.5%

O=C(NCCn1cccc1)C1CCCOC1 (configuration not stated)
cytotoxicity at 10 µM: 3.03%

Cc1cc(C)cc(CN2CCCC2c2noc(C)n2)c1 (configuration not stated)
cytotoxicity at 10 µM: 9.86%

CS(=O)(=O)Cc1ccc(NC(=O)Cc2cccnc2)cc1F
cytotoxicity at 10 µM: 1.34%

CS(=O)(=O)c1ccc(NC(=O)CSC(F)(F)F)cn1
cytotoxicity at 10 µM: 8.28%

Cc1noc(C)c1CNC(=O)C(C)Oc1ccccc1F (configuration not stated)
cytotoxicity at 10 µM: 3%

CC(NCc1ccc(C(C)(C)C)cc1)c1ccc(S(C)(=O)=O)cc1 (configuration not stated)
cytotoxicity at 10 µM: 14.5%

CC(=O)Nc1ccc(C(=O)N(C)Cc2cccc(F)c2)s1
cytotoxicity at 10 µM: 2.82%

CC(c1ccccc1Cl)N1CCN(C(=O)c2ccc(=O)[nH]c2)CC1 (configuration not stated)
cytotoxicity at 10 µM: -7.85%

CC(CNC(=O)c1ccn(-c2ccc(F)cc2)n1)Cn1cccn1 (configuration not stated)
cytotoxicity at 10 µM: -41.4%

c1cncc(OCCNC2Cc3ccccc3C2)c1
cytotoxicity at 10 µM: 4.32%

CC(CN1CCOCC1)NC(=O)c1cccc2cn[nH]c12 (configuration not stated)
cytotoxicity at 10 µM: -7.18%

CC(C)c1ccc(-n2cc(O)c(C(=O)N3CCC(C(N)=O)CC3)n2)cc1
cytotoxicity at 10 µM: -52.6%

Cc1c(C(=O)NC2CC(C)(C)NC(C)(C)C2)cnn1-c1ccc(F)cc1
cytotoxicity at 10 µM: -45.7%

CC(C)N(CC1CCCN(Cc2ccon2)C1)C(=O)OC(C)(C)C (configuration not stated)
cytotoxicity at 10 µM: 7.09%

COCCN1CC(=O)c2sc(NC(C)C)nc2C1
cytotoxicity at 10 µM: -4.91%

OCCNc1nccc(-c2cn3nccc3nc2C2CCCCC2)n1
cytotoxicity at 10 µM: -0.085%

COc1ccccc1S(=O)(=O)N1CCN(C)[C@@H]2CS(=O)(=O)C[C@@H]21
cytotoxicity at 10 µM: 19.3%

CCSCCNc1cc(C)nc2c(C)c(C)nn12
cytotoxicity at 10 µM: 5.88%

CNc1ccnc(N2C[C@@H](C)[C@](O)(C3CC3)C2)n1
cytotoxicity at 10 µM: -13.1%

CC(C)(O)CCc1cccc(C(=O)NCC2CN(S(C)(=O)=O)CCO2)c1 (configuration not stated)
cytotoxicity at 10 µM: 2.29%

CCN1CC(CN(C)Cc2nc(-c3ccoc3)oc2C)CC1=O (configuration not stated)
cytotoxicity at 10 µM: -5.13%

Cc1cccc(C)c1OC1CN(Cc2cnc(N3CCOCC3)nc2)C1
cytotoxicity at 10 µM: 3.47%

c1ccc(CN2CCC(Nc3ncnc4c3CCNCC4)C2)cc1 (configuration not stated)
cytotoxicity at 10 µM: 8.03%

O=C(O)[C@]12CN(CC3CCC3)C[C@H]1CN(c1cnccn1)C2
cytotoxicity at 10 µM: 8.16%

O=C(NCC(O)c1ccc(F)cc1)C1CCN(C2CCCCC2)CC1 (configuration not stated)
cytotoxicity at 10 µM: 5.67%

Cn1ccnc1-c1nccn1-c1cccc(CN2CCCC2)c1
cytotoxicity at 10 µM: -2.36%

Cc1nc(O)cc(CCNC(=O)c2ccc(CN3CCCCC3)cc2)n1
cytotoxicity at 10 µM: 8.61%

COCCN(C)C[C@@H]1CN(C(=O)c2ccc(O)c(C)c2)C[C@@H]1CO
cytotoxicity at 10 µM: -11.8%

CN(C)S(=O)(=O)c1ccc(CNC(=O)c2cn3c(n2)CNCC3)cc1
cytotoxicity at 10 µM: 16.9%

O=C(CCn1cnnn1)N1CCCC(CO)(CCc2ccccc2)C1 (configuration not stated)
cytotoxicity at 10 µM: 5.26%

CCC(C)N(Cc1cccnc1)C(=O)c1ncccc1O (configuration not stated)
cytotoxicity at 10 µM: 14.9%

Cc1cc(C)c2[nH]c(=O)c(CN3CCCC(O)(CO)C3)cc2c1 (configuration not stated)
cytotoxicity at 10 µM: -2.25%

O=C1CN(CC[C@@H](O)c2ccccc2)CCN1c1ccccc1Cl
cytotoxicity at 10 µM: 1.29%

CCc1cc(CN(C)Cc2nc(-c3ccc(OC)cc3F)oc2C)on1
cytotoxicity at 10 µM: -3.4%

Cc1[nH]ccc1C(=O)N1CCCC(c2nccn2Cc2cscn2)C1 (configuration not stated)
cytotoxicity at 10 µM: -17.5%

Cc1nccc(CN2CCC(c3nnsc3S(C)(=O)=O)CC2)n1
cytotoxicity at 10 µM: 2.86%

CCN1CCN(CCCNC(=O)NC(C)c2nncn2C)CC1 (configuration not stated)
cytotoxicity at 10 µM: -12.8%

c1ccc(-c2ccc(CN3CCOC(Cn4cncn4)C3)cc2)cc1 (configuration not stated)
cytotoxicity at 10 µM: 9.96%

Cc1cnn(CC2CN(Cc3ccc(-n4cccn4)cc3)CCO2)c1 (configuration not stated)
cytotoxicity at 10 µM: -0.674%

CC(C)n1ccnc1CN1CCCN(C(=O)CN(C)C2CC2)CC1
cytotoxicity at 10 µM: -3.96%

O=C(c1ccc(N2CCCC2)nn1)N1CCCC(n2cccn2)C1 (configuration not stated)
cytotoxicity at 10 µM: -5.58%

CCN(CC)C(=O)c1nnn(-c2ccc(C)cc2)c1C1CC1
cytotoxicity at 10 µM: -8.35%

Cn1ncc2c(=O)[nH]c(N3CCN(C(=O)c4ccsc4)CC3)nc21
cytotoxicity at 10 µM: -6.17%

CCC(CN1CCOCC1)n1cncc1-c1ccc2c(c1)CCCN2C (configuration not stated)
cytotoxicity at 10 µM: 8.9%

Cc1c(Br)cccc1C(=O)NCC1CCNCC1
cytotoxicity at 10 µM: -16%

Cc1cnccc1-c1cnn(CCNC(=O)C(C)(C)C)c1C1CC1
cytotoxicity at 10 µM: -0.459%

Cn1nnc2c1CCN(CC1CC1)C2COCc1ccccc1 (configuration not stated)
cytotoxicity at 10 µM: 6.74%

Cc1nccn1CCC1CCNCC1
cytotoxicity at 10 µM: -2.36%

O=C(c1ccsc1)N1CCc2c(COCC3CC3)cncc2C1
cytotoxicity at 10 µM: 1.65%

Cc1noc2nc(C3CCN(CC4=CCCOC4)CC3)cc(C(F)F)c12
cytotoxicity at 10 µM: 0.307%

Cc1cccc(CN2C[C@@H]3COC[C@]3(CNC(=O)c3ccsc3)C2)n1
cytotoxicity at 10 µM: -1.85%

CN1CC(=O)N(c2cnn(C)c2)CC12CCN(Cc1cccnc1)C2 (configuration not stated)
cytotoxicity at 10 µM: -1.69%

Cc1ccc(-c2cc(C3=NC(=CN4CCN(C)CC4)NO3)[nH]n2)s1
cytotoxicity at 10 µM: -9.45%
